ChEMBL document CHEMBL4689842, “EUbOPEN Chemogenomics Library wave 1” (2021)

Test system: Fibroblast
Experiment: Multiplex assay against human fibroblast
Format: toxicity, cell-based
Summary of the method: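 Compound was added to live cells that had been stained at seeding with Hoechst33342, BioTracker Green Microtubule Cytoskeleton Dye, MitoTracker Red and Annexin V Alexa Fluor 680, and imaging followed on a CQ1 microscope at 37°C and 5% CO2. CellPathfinder machine-learning gating divided cells into Hoechst high-intensity objects or normal cells, normal cells into healthy, pyknosed or fragmented nuclei, and pyknosed cells into mitotic or apoptotic. Tubulin, mitochondrial-mass and membrane-permeability phenotypes are per cents of healthy-nucleus cells.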

[1] = 12 h, 1 µM, compound concentration 1 uM, replicate 1
[2] = 12 h, 1 µM, compound concentration 1 uM, replicate 2
[3] = 12 h, 10 µM, compound concentration 10 uM, replicate 1
[4] = 12 h, 10 µM, compound concentration 10 uM, replicate 2
[5] = 24 h, 1 µM, compound concentration 1 uM, replicate 1
[6] = 24 h, 1 µM, compound concentration 1 uM, replicate 2
[7] = 24 h, 10 µM, compound concentration 10 uM, replicate 1
[8] = 24 h, 10 µM, compound concentration 10 uM, replicate 2
[9] = 48 h, 1 µM, compound concentration 1 uM, replicate 1
[10] = 48 h, 1 µM, compound concentration 1 uM, replicate 2
[11] = 48 h, 10 µM, compound concentration 10 uM, replicate 1
[12] = 48 h, 10 µM, compound concentration 10 uM, replicate 2

O=c1cc(N2CCOCC2)oc2c(-c3cccc4c3sc3ccccc34)cccc12
Population Apoptotic (%) [1]: 65% | Population Fragmented Nuclei (%) [1]: 23% | Population Healthy Nuclei (%) [1]: 44% | Population Hoechst High Intensity Objects (%) [1]: 13% | Population Membrane Permeable-Phenotype (%) [1]: 32% | Population Mitochondria Different-Phenotype (%) [1]: 5% | Population Mitotic Cells (%) [1]: 34% | Population Normal (%) [1]: 86% | Population Pyknosed Nuclei (%) [1]: 32% | Population Tubulin-Different-Phenotype (%) [1]: 36% | Total Cell Count [1]: 136 | Population Apoptotic (%) [2]: 100% | Population Fragmented Nuclei (%) [2]: 15% | Population Healthy Nuclei (%) [2]: 77% | Population Hoechst High Intensity Objects (%) [2]: 10% | Population Membrane Permeable-Phenotype (%) [2]: 2% | Population Mitochondria Different-Phenotype (%) [2]: 6% | Population Mitotic Cells (%) [2]: 0% | Population Normal (%) [2]: 90% | Population Pyknosed Nuclei (%) [2]: 6% | Population Tubulin-Different-Phenotype (%) [2]: 14% | Total Cell Count [2]: 79 | Population Apoptotic (%) [3]: 61% | Population Fragmented Nuclei (%) [3]: 35% | Population Healthy Nuclei (%) [3]: 28% | Population Hoechst High Intensity Objects (%) [3]: 13% | Population Membrane Permeable-Phenotype (%) [3]: 30% | Population Mitochondria Different-Phenotype (%) [3]: 28% | Population Mitotic Cells (%) [3]: 38% | Population Normal (%) [3]: 86% | Population Pyknosed Nuclei (%) [3]: 36% | Population Tubulin-Different-Phenotype (%) [3]: 95% | Total Cell Count [3]: 171 | Population Apoptotic (%) [4]: 31% | Population Fragmented Nuclei (%) [4]: 19% | Population Healthy Nuclei (%) [4]: 45% | Population Hoechst High Intensity Objects (%) [4]: 16% | Population Membrane Permeable-Phenotype (%) [4]: 23% | Population Mitochondria Different-Phenotype (%) [4]: 90% | Population Mitotic Cells (%) [4]: 68% | Population Normal (%) [4]: 83% | Population Pyknosed Nuclei (%) [4]: 34% | Total Cell Count [4]: 70 | Population Apoptotic (%) [5]: 57% | Population Fragmented Nuclei (%) [5]: 19% | Population Healthy Nuclei (%) [5]: 60% | Population Hoechst High Intensity Objects (%) [5]: 9% | Population Membrane Permeable-Phenotype (%) [5]: 31% | Population Mitochondria Different-Phenotype (%) [5]: 2% | Population Mitotic Cells (%) [5]: 42% | Population Normal (%) [5]: 90% | Population Pyknosed Nuclei (%) [5]: 20% | Population Tubulin-Different-Phenotype (%) [5]: 39% | Total Cell Count [5]: 151 | Population Apoptotic (%) [6]: 60% | Population Fragmented Nuclei (%) [6]: 11% | Population Healthy Nuclei (%) [6]: 82% | Population Hoechst High Intensity Objects (%) [6]: 6% | Population Membrane Permeable-Phenotype (%) [6]: 9% | Population Mitochondria Different-Phenotype (%) [6]: 9% | Population Mitotic Cells (%) [6]: 40% | Population Normal (%) [6]: 93% | Population Pyknosed Nuclei (%) [6]: 6% | Population Tubulin-Different-Phenotype (%) [6]: 15% | Total Cell Count [6]: 86 | Population Apoptotic (%) [7]: 77% | Population Fragmented Nuclei (%) [7]: 28% | Population Healthy Nuclei (%) [7]: 45% | Population Hoechst High Intensity Objects (%) [7]: 14% | Population Membrane Permeable-Phenotype (%) [7]: 19% | Population Mitochondria Different-Phenotype (%) [7]: 40% | Population Mitotic Cells (%) [7]: 22% | Population Normal (%) [7]: 85% | Population Pyknosed Nuclei (%) [7]: 26% | Population Tubulin-Different-Phenotype (%) [7]: 95% | Total Cell Count [7]: 160 | Population Apoptotic (%) [8]: 66% | Population Fragmented Nuclei (%) [8]: 14% | Population Healthy Nuclei (%) [8]: 21% | Population Hoechst High Intensity Objects (%) [8]: 6% | Population Membrane Permeable-Phenotype (%) [8]: 50% | Population Mitochondria Different-Phenotype (%) [8]: 70% | Population Mitotic Cells (%) [8]: 33% | Population Normal (%) [8]: 94% | Population Pyknosed Nuclei (%) [8]: 63% | Population Tubulin-Different-Phenotype (%) [8]: 70% | Total Cell Count [8]: 86 | Population Apoptotic (%) [9]: 60% | Population Fragmented Nuclei (%) [9]: 33% | Population Healthy Nuclei (%) [9]: 56% | Population Hoechst High Intensity Objects (%) [9]: 11% | Population Membrane Permeable-Phenotype (%) [9]: 21% | Population Mitochondria Different-Phenotype (%) [9]: 7% | Population Mitotic Cells (%) [9]: 40% | Population Normal (%) [9]: 88% | Population Pyknosed Nuclei (%) [9]: 10% | Population Tubulin-Different-Phenotype (%) [9]: 27% | Total Cell Count [9]: 167 | Population Apoptotic (%) [10]: 50% | Population Fragmented Nuclei (%) [10]: 18% | Population Healthy Nuclei (%) [10]: 76% | Population Hoechst High Intensity Objects (%) [10]: 6% | Population Membrane Permeable-Phenotype (%) [10]: 17% | Population Mitochondria Different-Phenotype (%) [10]: 2% | Population Mitotic Cells (%) [10]: 50% | Population Normal (%) [10]: 93% | Population Pyknosed Nuclei (%) [10]: 4% | Population Tubulin-Different-Phenotype (%) [10]: 24% | Total Cell Count [10]: 97 | Population Apoptotic (%) [11]: 68% | Population Fragmented Nuclei (%) [11]: 51% | Population Healthy Nuclei (%) [11]: 23% | Population Hoechst High Intensity Objects (%) [11]: 12% | Population Membrane Permeable-Phenotype (%) [11]: 17% | Population Mitochondria Different-Phenotype (%) [11]: 37% | Population Mitotic Cells (%) [11]: 31% | Population Normal (%) [11]: 87% | Population Pyknosed Nuclei (%) [11]: 25% | Population Tubulin-Different-Phenotype (%) [11]: 80% | Total Cell Count [11]: 173 | Population Apoptotic (%) [12]: 64% | Population Fragmented Nuclei (%) [12]: 27% | Population Healthy Nuclei (%) [12]: 55% | Population Hoechst High Intensity Objects (%) [12]: 10% | Population Membrane Permeable-Phenotype (%) [12]: 6% | Population Mitochondria Different-Phenotype (%) [12]: 48% | Population Mitotic Cells (%) [12]: 35% | Population Normal (%) [12]: 90% | Population Pyknosed Nuclei (%) [12]: 17% | Population Tubulin-Different-Phenotype (%) [12]: 88% | Total Cell Count [12]: 90
